Laboratory results published in ChEMBL document CHEMBL3421616, “Conformational Restriction Leading to a Selective CB2 Cannabinoid Receptor Agonist Orally Active Against Colitis” (ACS Med Chem Lett, 2015).
Activity calls are given as the source filed them. No cut-off for these calls is given here.

Assays:
[1] = target: T1, Cannabinoid receptor 2 (Homo sapiens, UniProt P34972); assay: Displacement of [3H]-CP55940 from human CB2 receptor after 1 hr by scintillation counting analysis
[2] = target: Cannabinoid receptor 1 (Homo sapiens, UniProt P21554); assay: Displacement of [3H]-CP55940 from human CB1 receptor after 1 hr by scintillation counting analysis
[3] = target: T1, Cannabinoid receptor 2; assay: Agonist activity at human CB2 receptor after 1 hr by [35S]-GTPgammaS binding assay; assay type: functional
[4] = tested on: MDCK-II; assay: Inhibition of MDR1 in MDCK2 cells at 10 uM after 30 mins by calcein AM uptake assay relative to control; assay type: cell-based; settings: Canis lupus familiaris
In short: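 MDR1-MDCKII cells; P-gp function read as cellular calcein AM uptake after 30 min incubation at 37 °C.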

[5] = Metabolic stability in human liver microsomes assessed as compound remaining at 1 uM after 60 mins; assay type: ADME; settings: read-out: Stability
In short: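 Compound (1 μM) incubated with human liver microsomes (0.3 mg/mL) at 37 °C, sampled at 0 and 60 min; percent remaining reported.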

[6] = target: hERG (KCNH2) (Homo sapiens, UniProt Q12809); assay: Binding affinity to human ERG expressed in HEK293 cells assessed as inhibition of tail current at 1 uM after 5 to 10 mins by patch-clamp assay relative to control; assay type: cell-based; settings: HEK293 cells expressing human ERG
In short: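 hERG-expressing HEK 293 cells, conventional whole-cell patch clamp; compound at 1 μM applied cumulatively for 5–10 min at room temperature; tail current inhibition read.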

[7] = tested on: Mus musculus; assay: Anticolitis activity in TNBS-induced C57Bl6 mouse acute colitis model assessed as reduction of mortality rate at 0.1 to 10 mg/kg, po qd administered over 7 days, starting 2 days prior to TNBS challenge measured 5 days post TNBS challenge relative to vehicle-treated control; assay type: functional, organism-based
In short: (§1)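 Mice given test article orally in carboxymethyl cellulose once daily at 0.1, 1 or 10 mg/kg for 7 days, beginning 2 days before TNBS colitis induction; vehicle-only (CMC) controls. Survival followed throughout; body weight loss, semiquantitative macroscopic colon score, histological score and colonic TNFα and IL-1β mRNA assessed at euthanasia 5 days after TNBS. Mean ± SEM, 10 mice per group.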

[8] = tested on: Mus musculus; assay: Anticolitis activity in po dosed TNBS-induced C57Bl6 mouse acute colitis model assessed as reduction of body weight loss administered as qd over 7 days, starting 2 days prior to TNBS challenge measured 5 days post TNBS challenge; assay type: functional, organism-based; in short: as §1
[9] = tested on: Mus musculus; assay: Anticolitis activity in po dosed TNBS-induced C57Bl6 mouse acute colitis model assessed as decrease in bowel thickness and areas of ulceration administered as qd over 7 days, starting 2 days prior to TNBS challenge measured 5 days post TNBS challenge; assay type: functional, organism-based; in short: as §1
[10] = tested on: Mus musculus; assay: Anticolitis activity in TNBS-induced C57Bl6 mouse acute colitis model assessed as decrease in bowel thickness and areas of ulceration at 10 mg/kg, po qd administered over 7 days, starting 2 days prior to TNBS challenge measured 5 days post TNBS challenge (reference value: 4.9); assay type: functional
In short: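 Mouse acute colitis induced by TNBS. Compound given orally in carboxymethyl cellulose (CMC) once daily at 0.1, 1 and 10 mg/kg for 7 days, starting 2 days before induction; controls received CMC alone. Mice euthanised 5 days after TNBS. Colon damage graded with a semiquantitative macroscopic score; mean ± SEM of 10 mice per group, compared with vehicle.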

[11] = tested on: Mus musculus; assay: Anticolitis activity in TNBS-induced C57Bl6 mouse acute colitis model assessed as decrease in degree of inflammation infiltrate, presence of erosion, ulceration, necrosis and depth, surface extension of lesions at 10 mg/kg, po qd administered over 7 days, starting 2 days prior to TNBS challenge measured 5 days post TNBS challenge by Giemsa staining relative to vehicle-treated control; assay type: functional; design: scale not given: the % may be the effect or the level left; in short: as §1
[12] = tested on: Mus musculus; assay: Anticolitis activity in TNBS-induced C57Bl6 mouse acute colitis model assessed as downregulation of IL-1beta mRNA expression in colon at 10 mg/kg, po qd administered over 7 days, starting 2 days prior to TNBS challenge measured 5 days post TNBS challenge by real-time PCR analysis; assay type: functional, organism-based; design: dose 10 mg/kg; in short: as §1
[13] = tested on: Mus musculus; assay: Anticolitis activity in TNBS-induced C57Bl6 mouse acute colitis model assessed as downregulation of TNF-alpha mRNA expression in colon at 10 mg/kg, po qd administered over 7 days, starting 2 days prior to TNBS challenge measured 5 days post TNBS challenge by real-time PCR analysis; assay type: functional, organism-based; design: dose 10 mg/kg; in short: as §1
[14] = Fraction unbound in human plasma after 18 hrs by equilibrium dialysis method; assay type: ADME, cell-free
In short: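 Plasma protein binding by equilibrium dialysis, 18 h at 37 °C.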

[15] = Permeability across apical to basolateral side in human Caco2 cells at 10 uM after 60 mins; assay type: ADME, cell-based; settings: Caco-2, read-out: permeability

Sequence of Cannabinoid receptor 1 (P21554 whole entry): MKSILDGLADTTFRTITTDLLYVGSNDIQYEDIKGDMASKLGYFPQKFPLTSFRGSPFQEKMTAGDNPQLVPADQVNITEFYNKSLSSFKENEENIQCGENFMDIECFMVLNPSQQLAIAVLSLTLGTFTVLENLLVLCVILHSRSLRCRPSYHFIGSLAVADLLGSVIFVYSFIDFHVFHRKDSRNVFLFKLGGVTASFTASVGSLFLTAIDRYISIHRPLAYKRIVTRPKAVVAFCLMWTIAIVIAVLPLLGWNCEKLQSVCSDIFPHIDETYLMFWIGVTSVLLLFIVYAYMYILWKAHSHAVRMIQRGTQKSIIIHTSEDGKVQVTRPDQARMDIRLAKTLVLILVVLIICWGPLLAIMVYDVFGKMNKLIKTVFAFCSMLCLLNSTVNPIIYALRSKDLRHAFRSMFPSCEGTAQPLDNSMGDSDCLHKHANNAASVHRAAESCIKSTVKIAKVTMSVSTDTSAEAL
T1 sequence (P34972 whole entry): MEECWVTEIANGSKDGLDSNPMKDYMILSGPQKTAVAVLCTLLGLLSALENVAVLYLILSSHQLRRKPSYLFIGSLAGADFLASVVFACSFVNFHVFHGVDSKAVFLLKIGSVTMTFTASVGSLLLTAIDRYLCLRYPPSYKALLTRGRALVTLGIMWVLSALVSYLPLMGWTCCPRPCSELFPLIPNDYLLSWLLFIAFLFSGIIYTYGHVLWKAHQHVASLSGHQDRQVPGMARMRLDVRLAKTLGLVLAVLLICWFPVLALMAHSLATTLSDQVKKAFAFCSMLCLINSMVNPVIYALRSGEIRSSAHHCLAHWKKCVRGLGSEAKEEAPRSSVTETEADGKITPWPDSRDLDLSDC
Sequence of hERG (KCNH2) (Q12809 whole entry): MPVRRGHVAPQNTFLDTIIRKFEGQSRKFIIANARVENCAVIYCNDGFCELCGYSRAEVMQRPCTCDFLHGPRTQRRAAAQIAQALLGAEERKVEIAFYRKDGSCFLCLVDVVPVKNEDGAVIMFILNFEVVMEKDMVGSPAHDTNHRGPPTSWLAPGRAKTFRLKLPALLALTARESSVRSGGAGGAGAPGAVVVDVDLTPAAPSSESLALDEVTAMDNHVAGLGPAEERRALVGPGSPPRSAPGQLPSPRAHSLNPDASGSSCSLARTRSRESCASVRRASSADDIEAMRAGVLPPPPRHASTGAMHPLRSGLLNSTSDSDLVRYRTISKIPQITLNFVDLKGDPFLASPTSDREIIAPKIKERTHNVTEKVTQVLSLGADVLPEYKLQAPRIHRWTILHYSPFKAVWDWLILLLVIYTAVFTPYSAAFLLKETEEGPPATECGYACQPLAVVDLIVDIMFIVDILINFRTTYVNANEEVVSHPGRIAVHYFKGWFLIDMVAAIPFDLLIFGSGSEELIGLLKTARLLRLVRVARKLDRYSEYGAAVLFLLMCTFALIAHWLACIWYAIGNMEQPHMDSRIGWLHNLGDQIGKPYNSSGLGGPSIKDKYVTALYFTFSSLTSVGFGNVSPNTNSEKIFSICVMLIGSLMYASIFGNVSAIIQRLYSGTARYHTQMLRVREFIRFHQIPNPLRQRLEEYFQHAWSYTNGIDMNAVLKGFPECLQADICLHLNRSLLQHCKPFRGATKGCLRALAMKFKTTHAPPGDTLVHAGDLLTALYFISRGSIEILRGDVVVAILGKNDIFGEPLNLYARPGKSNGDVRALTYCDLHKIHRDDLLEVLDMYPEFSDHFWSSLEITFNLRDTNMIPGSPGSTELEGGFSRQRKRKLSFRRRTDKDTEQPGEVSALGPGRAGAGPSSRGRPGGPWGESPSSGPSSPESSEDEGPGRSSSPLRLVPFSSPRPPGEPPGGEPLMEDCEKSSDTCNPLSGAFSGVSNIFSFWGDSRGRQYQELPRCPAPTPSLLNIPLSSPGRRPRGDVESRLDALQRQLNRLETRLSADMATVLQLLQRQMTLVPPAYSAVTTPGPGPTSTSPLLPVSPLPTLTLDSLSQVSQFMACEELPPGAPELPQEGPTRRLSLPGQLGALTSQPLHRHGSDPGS

Structure (SMILES) | Ki [1] [µM] | Ki [2] [µM] | also measured
CCCCCn1c(-c2ccccc2)c2c(=O)n(Cc3ccccc3)nc-2c2ccccc21 | > 3 | > 3 | –
CCCCCn1cc2c(=O)n(CC3CCCCC3)nc-2c2ccccc21 | – | – | Emax [3]: 149%
CCCCCn1cc2c(=O)n(C3CCCCC3)nc-2c2ccccc21 | – | – | Emax [3]: 160%
CCCCCn1cc2c(=O)n(CCCc3ccccc3)nc-2c2ccccc21 | > 3 | > 3 | –
CCCCCn1cc2c(=O)n(CC34CC5CC(CC(C5)C3)C4)nc-2c2ccccc21 | – | > 3 | inhibition [4]: 30.6%; remaining at 1 h, 1 µM [5]: 64%; inhibition at 1 µM [6]: 35.5%; Emax [3]: 163%; Activity [7]: Active; Activity [8]: Dose-dependent effect; Activity [9]: Dose-dependent effect; fold change (FC) [10]: 1.7; Activity [11]: 65%; Activity [12]: Active; Activity [13]: inactive; fraction unbound at 18 h [14]: < 1; Papp A→B at 1 h, 10 µM [15]: 0.8 ×10⁻⁶ cm/s
CCCCCn1c(-c2ccccc2)c2c(=O)n(CCCc3ccccc3)nc-2c2ccccc21 | > 3 | > 3 | –
CCCCCn1c(-c2ccccc2)c2c(=O)n(-c3ccccc3)nc-2c2ccccc21 | > 3 | > 3 | –
CCCCCn1cc(C(=O)NCC23CC4CC(CC(C4)C2)C3)c(=O)c2ccccc21 | 0.0216 | > 3 | –
CCCCCn1cc(C(=O)NC23CC4CC(CC(C4)C2)C3)c(=O)c(-c2ccncc2)c1C | – | > 1 | –
CCCCCn1cc2c(=O)n(-c3cccc(C(F)(F)F)c3)nc-2c2ccccc21 | 0.0292 | > 3 | –
CCCCCn1c(-c2ccccc2)c2c(=O)n(-c3cccc(C(F)(F)F)c3)nc-2c2ccccc21 | > 3 | > 3 | –
CCCCCn1c(-c2ccccc2)c2c(=O)n(-c3ccc(OC)cc3)nc-2c2ccccc21 | > 3 | > 3 | –
CCCCCn1c(-c2ccccc2)c2c(=O)[nH]nc-2c2ccccc21 | > 3 | > 3 | –
CCCCCn1cc2c(=O)n(CCC34CC5CC(CC(C5)C3)C4)nc-2c2ccccc21 | – | > 3 | –
CCCCCn1cc2c(=O)n(-c3ccc(OC)cc3)nc-2c2ccccc21 | > 3 | > 3 | –
CCCCCn1cc2c(=O)n(-c3ccccc3)nc-2c2ccccc21 | 1.36 | > 3 | –
CCCCCn1cc2c(=O)n(CCC3CCCCC3)nc-2c2ccccc21 | – | – | Emax [3]: 141%
